Results published in ChEMBL document CHEMBL5230165, “Synthesis of bis-furyl-pyrrolo[3,4-b]pyridin-5-ones via Ugi-Zhu reaction and in vitro activity assays against human SARS-CoV-2 and in silico studies on its main proteins” (RSC Med Chem, 2023).
Active and inactive are the calls of the source. The rule behind the calls is not given here.

Assays:
[1] = Cytotoxicity against African green monkey Vero E6 cells assessed as cell viability incubated for 48 hrs by crystal violet staining assay; assay type: toxicity, cell-based, Vero C1008; details: African green monkey (Chlorocebus sabaeus)
[2] = tested on: SARS-CoV-2; assay: Antiviral activity against SARS-CoV-2 infected in African green monkey Vero E6 cells assessed as inhibition of viral infection at 10 uM pre-infected with cells for 1 hrs followed by compound addition and measured after 24 hrs by crystal violet staining based plaque reduction assay; assay type: functional; details: for Activity: Severe acute respiratory syndrome coronavirus 2
[3] = tested on: SARS-CoV-2; assay: Antiviral activity against SARS-CoV-2 infected in African green monkey Vero E6 cells assessed as inhibition of viral infection at 10 uM incubated for 1 hrs followed by compound washout and measured after 24 hrs by crystal violet staining based plaque assay relative to control; assay type: functional; details: Severe acute respiratory syndrome coronavirus 2, Vero C1008
[4] = Cytotoxicity against African green monkey Vero E6 cells assessed as cell viability upto 10 uM incubated for 48 hrs by crystal violet staining assay relative to control; assay type: toxicity, cell-based, Vero C1008; details: chlorocebus sabaeus, read-out: Activity
Outline: (§1)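 Vero E6 cells were seeded at 25 000 per well 24 h ahead in DMEM with 8% FBS at 37 °C and 5% CO2. Compounds were tested at 0.001–100 μM for 48 h, with a 0.5% DMSO vehicle control. Cells were fixed in formaldehyde and stained with crystal violet, the dye was released with 10% acetic acid, and A590 was read. Viability is relative to untreated medium. IC50 came from polynomial regression.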

[5] = tested on: Vero C1008; assay: Cytotoxicity against African green monkey Vero E6 cells assessed as reduction in cell viability at 100 uM incubated for 48 hrs by crystal violet staining assay; assay type: toxicity, cell-based; details: chlorocebus sabaeus, vero c1008, 48 h; outline: as §1

SMILES	IC50 at 48 h [1]	Activity [2]	inhibition at 10 µM [3]	viability at 48 h, up to 10 µM [4]	Activity [5]	inhibition at 10 µM ([2]; Severe acute respiratory syndrome coronavirus 2, Vero C1008)
O=C1c2cc(N3CCOCC3)c(Cc3ccccc3)nc2C(c2ccoc2)N1CC1CCCO1 (stereo unspecified)	290 µM	inactive	9.4%	≥ 100%	Toxic	
O=C1c2cc(N3CCOCC3)c(Cc3ccccc3)nc2C(c2ccco2)N1Cc1ccco1 (stereo unspecified)	276 µM	inactive	19.4%	≥ 100%	Toxic	
O=C1c2cc(N3CCOCC3)c(Cc3ccccc3)nc2C(C2CCCO2)N1Cc1ccco1 (stereo unspecified)	612 µM	Active	31.9%	≥ 100%		
O=C1c2cc(N3CCOCC3)c(Cc3ccccc3)nc2C(c2ccoc2)N1Cc1ccco1 (stereo unspecified)	85.1 µM			≥ 100%	Toxic	53%
O=C1c2cc(N3CCOCC3)c(Cc3ccc(O)cc3)nc2C(c2ccco2)N1Cc1ccco1 (stereo unspecified)	153 µM	inactive	77%	≥ 100%	Toxic	
O=C1c2cc(N3CCOCC3)c(Cc3ccccc3)nc2C(c2ccco2)N1CC1CCCO1 (stereo unspecified)	76.9 µM			≥ 100%	Toxic	
